In ChEMBL document CHEMBL1146609, “Synthesis of water-soluble prodrugs of BMS-191011: a maxi-K channel opener targeted for post-stroke neuroprotection” (Bioorg Med Chem Lett, 2003):
Converted amounts (≈) assume the structure as drawn. “And” between values parts separate entries of the source, which are not always exact repeats. Equal values may be shown once. One block for each compound: values may come before it.

How the values were obtained:
[1] = Solubility in water at 4.2 pH; format: physicochemical; settings: pH 4.2, read-out: S
Procedure, shortened: (§1)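 Aqueous solubility (mg/mL), measured with the pH of the resulting solution recorded.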

Rattus norvegicus [2] = species on record: Rattus norvegicus; test: Percentage converted to BMS-191011 after 30 min incubation in rat plasma at 37 degree C; Converted to an unknown compound; format: ADME, organism-based; settings: 0.5 h
Procedure, shortened: (§2)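 Prodrug was incubated in rat plasma for 30 min at 37 °C. The percentage converted to the parent BMS-191011 was then determined.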

[3] = […] expressed as percentage of compound remains at 24 hr in PEG400/Water, 1:1; format: ADME, organism-based; settings: read-out: Prodrug remains
Procedure, shortened: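 Chemical stability in PEG400/water (1:1) solution, given as the percentage of prodrug remaining after 24 h.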

Rattus norvegicus [4] = species on record: Rattus norvegicus; test: Percentage converted to BMS-191011 after 30 min incubation in rat plasma at 37 degree C; format: ADME, organism-based; settings: 0.5 h; procedure, shortened: as §2
[5] = Solubility in deionized water; format: physicochemical; settings: read-out: S
Procedure, shortened: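 Solubility of the prodrug (mg/mL) in deionized water.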

[6] = Solubility in water at 2.4 pH; format: physicochemical; settings: pH 2.4, read-out: S
Rattus norvegicus [7] = species on record: Rattus norvegicus; test: […] expressed as percentage of compound remains at 24 hr in PEG400/Water, 1:1; Not stable; format: ADME, organism-based
[8] = Solubility in water at 7.5 pH; format: physicochemical; settings: pH 7.5, read-out: S
[9] = Solubility in water at 7.0 pH; format: physicochemical; settings: pH 7, read-out: S
[10] = Solubility in water at 8.4 pH; format: physicochemical; settings: pH 8.4
[11] = t1/2 (apparent elimination)of the compound was determined; format: ADME, organism-based; settings: rat, in vivo
Procedure, shortened: (§3)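 Male SD rats (N=3) given prodrug by IV infusion at 1.7 mg/kg (equivalent to 1 mg/kg parent), vehicle PEG-400/water 1:1. Blood samples were mixed at once with an equal volume of water, quenched with four volumes of acetonitrile and stored at -20 °C. Prodrug and parent were measured by two separate LC/MS/MS assays. Mean ±SD.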

[12] = Area under curve was determined; format: ADME, organism-based; settings: rat, in vivo; procedure, shortened: as §3
[13] = Solubility in water at 5.5 pH; format: physicochemical; settings: pH 5.5, read-out: S; procedure, shortened: as §1
[14] = Solubility in water at 7.2 pH; format: physicochemical; settings: pH 7.2, read-out: S; procedure, shortened: as §1
[15] = Volume distribution was determined; format: ADME, organism-based; settings: rat, in vivo; read-out: Vdss; procedure, shortened: as §3
Rattus norvegicus [16] = test: Percent reduction of neocortical infract volume in 28 rats after IV administration (2h post MCA) at a dose of […]; format: functional
Procedure, shortened: (§4)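 Rat MCA occlusion model. Neocortical infarct volume was compared with vehicle controls (2% DMSO/98% propylene glycol) in the same study. Statistics by ANOVA with Dunnett's t-test, p<0.05; 28–29 animals per group.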

Rattus norvegicus [17] = test: Percent reduction of neocortical infract volume in 28 rats after IV administration (2h post MCA)at a dose of […]; format: functional; procedure, shortened: as §4
Rattus norvegicus [18] = test: Percent reduction of neocortical infract volume in 29 rats after IV administration (2h post MCA)at a dose of […]; format: functional; procedure, shortened: as §4
[19] = Plasma clearance was determined; format: ADME, organism-based; settings: rat; procedure, shortened: as §3

Compound: CS(=O)(=O)[O-].C[N+](C)(C)CC(=O)OCOc1ccc(Cl)cc1Cn1nc(-c2ccc(C(F)(F)F)cc2)oc1=O
solubility [1]: 4500 µg/mL | Conversion (Rattus norvegicus [2]): Converted to an unknown compound

Compound: CS(=O)(=O)[O-].C[N+](C)(C)CCOC(=O)Oc1ccc(Cl)cc1Cn1nc(-c2ccc(C(F)(F)F)cc2)oc1=O
remaining at 24 h [3]: 72% | Conversion (Rattus norvegicus [4]): 100%

Compound: CS(=O)(=O)[O-].C[N+](C)(C)CCCC(=O)Oc1ccc(Cl)cc1Cn1nc(-c2ccc(C(F)(F)F)cc2)oc1=O
remaining at 24 h [3]: > 90% | Conversion (Rattus norvegicus [4]): 95% | solubility [5]: > 4000 µg/mL

solubility [6]: 55 µg/mL (≈ 0.105 mM) | Prodrug remains (Rattus norvegicus [7]): Not stable | solubility [8]: 4 µg/mL (≈ 0.00762 mM)
Compound: O=C(OCOP(=O)(O)O)Oc1ccc(Cl)cc1Cn1nc(-c2ccc(C(F)(F)F)cc2)oc1=O

solubility [9]: 6100 µg/mL (≈ 12.7 mM) | Prodrug remains (Rattus norvegicus [7]): Not stable | solubility [10]: > 16000 µg/mL
Compound: O=c1oc(-c2ccc(C(F)(F)F)cc2)nn1Cc1cc(Cl)ccc1OCOP(=O)(O)O

Compound: CS(=O)(=O)[O-].C[N+](C)(C)CC(=O)c1ccc(Cl)cc1Cn1nc(-c2ccc(C(F)(F)F)cc2)oc1=O
remaining at 24 h [3]: > 90%

half-life [11]: 1.2 h | AUC [12]: 52.4 ng·h/mL
Compound: O=c1oc(-c2ccc(C(F)(F)F)cc2)nn1Cc1cc(Cl)ccc1O

Compound: CS(=O)(=O)[O-].C[N+](C)(C)CCC(=O)Oc1ccc(Cl)cc1Cn1nc(-c2ccc(C(F)(F)F)cc2)oc1=O
remaining at 24 h [3]: > 90% | Conversion (Rattus norvegicus [4]): 100% | solubility [5]: > 4000 µg/mL

Compound: O=c1oc(-c2ccc(C(F)(F)F)cc2)nn1Cc1cc(Cl)ccc1OP(=O)(O)O
Conversion (Rattus norvegicus [4]): 0% | solubility [13]: 4900 µg/mL (≈ 10.9 mM) | solubility [14]: 14600 µg/mL (≈ 32.4 mM)

Compound: CS(=O)(=O)[O-].C[N+](C)(C)CCCC(=O)OCOc1ccc(Cl)cc1Cn1nc(-c2ccc(C(F)(F)F)cc2)oc1=O
Vd [15]: 2.6 L/kg | Reduction (Rattus norvegicus [16]): -13% | Reduction (Rattus norvegicus [17]): -14% and -12% and -17% | Reduction (Rattus norvegicus [18]): -16% | half-life [11]: 2.7 h | remaining at 24 h [3]: > 97% | Conversion (Rattus norvegicus [4]): > 80% | solubility [5]: > 25000 µg/mL | AUC [12]: 1260 ng·h/mL | clearance [19]: 22.9 mL/min/kg
